From ChEMBL document CHEMBL1144684, “Evaluation of a series of naphthamides as potent, orally active vascular endothelial growth factor receptor-2 tyrosine kinase inhibitors” (J Med Chem, 2008)
pIC50: −log10 of the molar value. Converted amounts (≈) assume the structure as drawn. The source made the active and inactive calls. The rule behind the calls is not given here.

Columns and labels:
HUVEC [1] = assay: Selectivity of IC50 for VEGF-induced proliferation over IC50 for bFGF-induced proliferation of HUVEC; type: functional, Homo sapiens
Summary of the method: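 HUVECs were seeded at 3000 cells/well in DMEM/10% FBS with pen/strep and cultured for 22 h. They were preincubated 2 h with serially diluted compound, then stimulated with 50 ng/mL VEGF or 20 ng/mL bFGF for 72 h at 37 °C, 5% CO2. Cells were washed, frozen at -70 °C and stained with CyQuant. IC50s came from a four-parameter logistic fit, averaged over ≥2 experiments; the VEGF IC50 was compared against the bFGF IC50.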

Angiopoietin-1 receptor = Angiopoietin-1 receptor (Homo sapiens, UniProt Q02763); assay: Inhibition of Tie2
[2] = molecular target: Hepatocyte growth factor receptor (Homo sapiens, UniProt P08581); assay: Inhibition of c-Met
Aurora kinase A = molecular target: T1, Aurora kinase A (Homo sapiens, UniProt O14965); assay: Inhibition of Aurora A
T1 sequence (O14965 whole entry): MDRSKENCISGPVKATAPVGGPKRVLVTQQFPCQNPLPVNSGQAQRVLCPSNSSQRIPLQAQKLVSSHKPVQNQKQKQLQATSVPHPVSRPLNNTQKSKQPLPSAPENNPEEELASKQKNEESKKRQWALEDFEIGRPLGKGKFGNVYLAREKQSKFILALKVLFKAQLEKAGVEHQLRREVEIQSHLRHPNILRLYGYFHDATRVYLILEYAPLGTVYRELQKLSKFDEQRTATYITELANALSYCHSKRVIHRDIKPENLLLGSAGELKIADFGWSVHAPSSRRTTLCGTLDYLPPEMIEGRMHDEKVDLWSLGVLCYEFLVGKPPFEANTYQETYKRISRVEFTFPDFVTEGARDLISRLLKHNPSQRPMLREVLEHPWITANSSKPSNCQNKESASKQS

Aurora kinase B = Aurora kinase B (Homo sapiens, UniProt Q96GD4); assay: Inhibition of Aurora B
HUVEC [3] = assay: Inhibition of VEGF-induced proliferation of HUVEC; type: functional, cell-based; details: Homo sapiens
[4] = molecular target: Vascular endothelial growth factor receptor 2 (Homo sapiens, UniProt P35968)
[5] = molecular target: Vascular endothelial growth factor receptor 3 (Homo sapiens) (UniProt P35916); assay: Inhibition of human VEGFR3
[6] = molecular target: Tyrosine-protein kinase Lck (Homo sapiens, UniProt P06239); assay: Inhibition of Lck
HUVEC [7] = assay: Inhibition of bFGF-induced proliferation of HUVEC; type: functional, cell-based; details: Homo sapiens
Summary of the method: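 HUVEC seeded at 3000/well in DMEM with 10% FBS, 22 h; 2 h preincubation with serial compound dilutions, then 50 ng/mL VEGF or 20 ng/mL bFGF for 72 h at 37 °C. Freeze–thaw, CyQuant DNA dye read-out; IC50 by four-parameter logistic fit, averaged over ≥2 experiments.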

[8] = Intrinsic clearance in rat liver microsomes at 1 uM; type: ADME, Microsome; details: read-out: Stability
Summary of the method: (§1)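 Human or rat liver microsomes (0.25 mg protein/mL) with 1 mM NADPH, 2 mM MgCl2 in 50 mM potassium phosphate pH 7.4 at 37 °C; compound 1 µM final. Sampled 0–40 min into acetonitrile, LC-MS/MS; ln % remaining vs time slope gives T1/2; CLint = (0.693/T1/2)/0.25 mg/mL.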

[9] = Intrinsic clearance in human liver microsomes at 1 uM; type: ADME, Microsome; details: read-out: Stability; summary of the method: as §1
[10] = Clearance in Sprague-Dawley rat at 0.5 mg/kg, iv; type: ADME, organism-based; set-up: dose 0.5 mg/kg, route intravenous; details: in vivo
Summary of the method: (§2)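 Male Sprague–Dawley rats dosed iv via femoral vein as DMSO solution (1 or 0.5 mg/kg) or po by gavage as OraPlus suspension (pH 2.0–2.2 with methanesulfonic acid; 10 or 2 mg/kg). Serial jugular blood over 12–24 h; plasma acetonitrile precipitation, LC-MS/MS (MRM) with internal standard; noncompartmental parameters.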

[11] = Volume of distribution at steady state in Sprague-Dawley rat at 0.5 mg/kg, iv; type: ADME, organism-based; set-up: dose 0.5 mg/kg, route intravenous; details: in vivo, read-out: Vdss
Summary of the method: (§3)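 Male Sprague–Dawley rats dosed iv at 0.5 mg/kg as DMSO solution or po at 2 mg/kg as suspension in 100% OraPlus. Serial jugular blood, plasma LC-MS/MS quantitation, noncompartmental analysis.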

[12] = Half life in Sprague-Dawley rat at 0.5 mg/kg, iv; type: ADME, organism-based; set-up: dose 0.5 mg/kg, route intravenous; details: in vivo; summary of the method: as §2
[13] = AUC (0 to infinity) in Sprague-Dawley rat at 2 mg/kg, po; type: ADME, organism-based; set-up: time infinity, dose 2 mg/kg, route oral; details: plasma; summary of the method: as §2
[14] = Cmax in Sprague-Dawley rat at 2 mg/kg, po; type: ADME, organism-based; set-up: dose 2 mg/kg, route oral; details: in vivo; summary of the method: as §2
[15] = Tmax in Sprague-Dawley rat at 2 mg/kg, po; type: ADME, organism-based; set-up: dose 2 mg/kg, route oral; details: in vivo; summary of the method: as §3
[16] = Oral bioavailability in Sprague-Dawley rat at 2 mg/kg; type: ADME, organism-based; details: in vivo; summary of the method: as §3
[17] = Aqueous solubility in 0.01 N Hcl; type: physicochemical

Sequence of Vascular endothelial growth factor receptor 2 (P35968 whole entry): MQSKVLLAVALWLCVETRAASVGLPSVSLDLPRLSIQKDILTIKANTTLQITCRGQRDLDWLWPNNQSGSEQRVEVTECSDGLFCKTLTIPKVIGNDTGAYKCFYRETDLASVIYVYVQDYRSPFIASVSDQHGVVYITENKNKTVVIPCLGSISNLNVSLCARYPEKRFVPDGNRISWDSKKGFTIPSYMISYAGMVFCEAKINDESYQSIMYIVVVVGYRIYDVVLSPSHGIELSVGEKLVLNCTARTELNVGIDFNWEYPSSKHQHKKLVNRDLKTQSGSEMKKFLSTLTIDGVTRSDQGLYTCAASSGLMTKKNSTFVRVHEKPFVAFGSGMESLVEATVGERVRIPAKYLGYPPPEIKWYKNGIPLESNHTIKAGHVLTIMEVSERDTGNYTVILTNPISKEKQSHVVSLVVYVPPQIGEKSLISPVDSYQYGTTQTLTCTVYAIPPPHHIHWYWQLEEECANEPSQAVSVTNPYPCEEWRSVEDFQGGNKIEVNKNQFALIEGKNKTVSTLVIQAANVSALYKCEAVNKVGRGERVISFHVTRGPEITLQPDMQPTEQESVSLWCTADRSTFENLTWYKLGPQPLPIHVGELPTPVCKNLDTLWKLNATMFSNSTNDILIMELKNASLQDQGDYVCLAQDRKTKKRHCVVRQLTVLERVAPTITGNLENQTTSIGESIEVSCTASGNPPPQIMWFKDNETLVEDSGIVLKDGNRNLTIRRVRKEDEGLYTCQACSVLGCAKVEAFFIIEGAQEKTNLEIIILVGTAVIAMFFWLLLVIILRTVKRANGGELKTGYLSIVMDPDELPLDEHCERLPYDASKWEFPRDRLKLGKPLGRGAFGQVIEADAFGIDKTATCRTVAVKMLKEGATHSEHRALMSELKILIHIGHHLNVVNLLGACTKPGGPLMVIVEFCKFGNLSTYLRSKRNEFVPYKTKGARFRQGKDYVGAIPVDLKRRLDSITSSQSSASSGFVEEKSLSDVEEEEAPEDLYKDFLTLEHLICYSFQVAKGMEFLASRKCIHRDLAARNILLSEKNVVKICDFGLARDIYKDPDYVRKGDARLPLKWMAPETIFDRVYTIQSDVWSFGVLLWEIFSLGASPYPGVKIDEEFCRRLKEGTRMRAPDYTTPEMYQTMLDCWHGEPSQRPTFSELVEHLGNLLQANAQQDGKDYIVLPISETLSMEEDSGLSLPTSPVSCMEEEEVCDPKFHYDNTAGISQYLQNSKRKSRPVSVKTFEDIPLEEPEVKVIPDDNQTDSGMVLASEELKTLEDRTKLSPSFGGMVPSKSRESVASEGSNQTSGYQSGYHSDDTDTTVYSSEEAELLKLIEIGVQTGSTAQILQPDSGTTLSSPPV
Sequence of Angiopoietin-1 receptor (Q02763 whole entry): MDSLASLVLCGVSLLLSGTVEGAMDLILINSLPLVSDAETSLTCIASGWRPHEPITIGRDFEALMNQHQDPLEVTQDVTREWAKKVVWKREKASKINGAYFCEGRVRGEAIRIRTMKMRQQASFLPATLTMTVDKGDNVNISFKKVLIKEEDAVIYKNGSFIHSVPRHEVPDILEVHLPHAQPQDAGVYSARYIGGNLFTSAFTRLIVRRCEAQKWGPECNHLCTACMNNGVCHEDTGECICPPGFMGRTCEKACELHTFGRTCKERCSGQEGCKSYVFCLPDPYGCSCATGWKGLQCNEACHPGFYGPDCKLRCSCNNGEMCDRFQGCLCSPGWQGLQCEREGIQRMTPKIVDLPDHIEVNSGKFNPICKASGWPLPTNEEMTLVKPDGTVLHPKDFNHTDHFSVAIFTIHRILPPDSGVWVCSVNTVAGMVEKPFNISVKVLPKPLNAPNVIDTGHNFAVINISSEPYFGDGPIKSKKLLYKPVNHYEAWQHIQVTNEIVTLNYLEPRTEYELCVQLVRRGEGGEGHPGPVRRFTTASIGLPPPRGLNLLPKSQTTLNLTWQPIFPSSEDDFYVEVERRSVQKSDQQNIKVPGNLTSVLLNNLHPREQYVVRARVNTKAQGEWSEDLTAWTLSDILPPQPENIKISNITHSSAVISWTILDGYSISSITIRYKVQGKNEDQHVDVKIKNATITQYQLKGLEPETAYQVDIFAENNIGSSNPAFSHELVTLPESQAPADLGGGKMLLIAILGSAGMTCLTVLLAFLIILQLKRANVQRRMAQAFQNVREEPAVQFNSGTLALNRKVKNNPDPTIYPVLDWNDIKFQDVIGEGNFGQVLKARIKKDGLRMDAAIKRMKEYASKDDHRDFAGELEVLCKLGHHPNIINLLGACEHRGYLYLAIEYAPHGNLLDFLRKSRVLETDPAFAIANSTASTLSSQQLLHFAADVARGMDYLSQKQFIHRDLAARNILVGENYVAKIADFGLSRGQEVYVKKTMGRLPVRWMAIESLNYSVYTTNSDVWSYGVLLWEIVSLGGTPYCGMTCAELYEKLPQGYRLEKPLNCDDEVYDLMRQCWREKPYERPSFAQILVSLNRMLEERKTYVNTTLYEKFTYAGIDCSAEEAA
Sequence of Aurora kinase B (Q96GD4 whole entry): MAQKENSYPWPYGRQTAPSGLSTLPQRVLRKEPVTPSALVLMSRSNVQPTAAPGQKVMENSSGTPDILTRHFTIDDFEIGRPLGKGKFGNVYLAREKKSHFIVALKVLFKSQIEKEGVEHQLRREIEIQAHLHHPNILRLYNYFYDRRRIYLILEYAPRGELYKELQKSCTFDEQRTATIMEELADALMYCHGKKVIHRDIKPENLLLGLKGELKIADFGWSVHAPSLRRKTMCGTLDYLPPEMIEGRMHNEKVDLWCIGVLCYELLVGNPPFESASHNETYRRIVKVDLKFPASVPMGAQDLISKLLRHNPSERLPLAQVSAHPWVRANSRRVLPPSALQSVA
Sequence of Tyrosine-protein kinase Lck (P06239 whole entry): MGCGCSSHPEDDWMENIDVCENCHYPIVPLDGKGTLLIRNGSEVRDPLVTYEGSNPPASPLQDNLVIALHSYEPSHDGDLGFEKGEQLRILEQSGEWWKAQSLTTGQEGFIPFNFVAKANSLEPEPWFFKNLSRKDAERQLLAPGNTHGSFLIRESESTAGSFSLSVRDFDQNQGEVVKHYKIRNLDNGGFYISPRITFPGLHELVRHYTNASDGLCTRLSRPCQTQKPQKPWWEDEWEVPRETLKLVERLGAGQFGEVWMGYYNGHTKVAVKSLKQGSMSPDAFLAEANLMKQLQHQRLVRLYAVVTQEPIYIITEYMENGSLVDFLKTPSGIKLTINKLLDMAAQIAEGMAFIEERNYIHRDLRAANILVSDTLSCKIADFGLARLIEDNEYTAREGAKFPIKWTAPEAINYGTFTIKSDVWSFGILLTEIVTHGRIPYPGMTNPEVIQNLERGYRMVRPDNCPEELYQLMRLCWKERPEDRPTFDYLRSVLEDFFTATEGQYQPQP
Sequence of Hepatocyte growth factor receptor (P08581 whole entry): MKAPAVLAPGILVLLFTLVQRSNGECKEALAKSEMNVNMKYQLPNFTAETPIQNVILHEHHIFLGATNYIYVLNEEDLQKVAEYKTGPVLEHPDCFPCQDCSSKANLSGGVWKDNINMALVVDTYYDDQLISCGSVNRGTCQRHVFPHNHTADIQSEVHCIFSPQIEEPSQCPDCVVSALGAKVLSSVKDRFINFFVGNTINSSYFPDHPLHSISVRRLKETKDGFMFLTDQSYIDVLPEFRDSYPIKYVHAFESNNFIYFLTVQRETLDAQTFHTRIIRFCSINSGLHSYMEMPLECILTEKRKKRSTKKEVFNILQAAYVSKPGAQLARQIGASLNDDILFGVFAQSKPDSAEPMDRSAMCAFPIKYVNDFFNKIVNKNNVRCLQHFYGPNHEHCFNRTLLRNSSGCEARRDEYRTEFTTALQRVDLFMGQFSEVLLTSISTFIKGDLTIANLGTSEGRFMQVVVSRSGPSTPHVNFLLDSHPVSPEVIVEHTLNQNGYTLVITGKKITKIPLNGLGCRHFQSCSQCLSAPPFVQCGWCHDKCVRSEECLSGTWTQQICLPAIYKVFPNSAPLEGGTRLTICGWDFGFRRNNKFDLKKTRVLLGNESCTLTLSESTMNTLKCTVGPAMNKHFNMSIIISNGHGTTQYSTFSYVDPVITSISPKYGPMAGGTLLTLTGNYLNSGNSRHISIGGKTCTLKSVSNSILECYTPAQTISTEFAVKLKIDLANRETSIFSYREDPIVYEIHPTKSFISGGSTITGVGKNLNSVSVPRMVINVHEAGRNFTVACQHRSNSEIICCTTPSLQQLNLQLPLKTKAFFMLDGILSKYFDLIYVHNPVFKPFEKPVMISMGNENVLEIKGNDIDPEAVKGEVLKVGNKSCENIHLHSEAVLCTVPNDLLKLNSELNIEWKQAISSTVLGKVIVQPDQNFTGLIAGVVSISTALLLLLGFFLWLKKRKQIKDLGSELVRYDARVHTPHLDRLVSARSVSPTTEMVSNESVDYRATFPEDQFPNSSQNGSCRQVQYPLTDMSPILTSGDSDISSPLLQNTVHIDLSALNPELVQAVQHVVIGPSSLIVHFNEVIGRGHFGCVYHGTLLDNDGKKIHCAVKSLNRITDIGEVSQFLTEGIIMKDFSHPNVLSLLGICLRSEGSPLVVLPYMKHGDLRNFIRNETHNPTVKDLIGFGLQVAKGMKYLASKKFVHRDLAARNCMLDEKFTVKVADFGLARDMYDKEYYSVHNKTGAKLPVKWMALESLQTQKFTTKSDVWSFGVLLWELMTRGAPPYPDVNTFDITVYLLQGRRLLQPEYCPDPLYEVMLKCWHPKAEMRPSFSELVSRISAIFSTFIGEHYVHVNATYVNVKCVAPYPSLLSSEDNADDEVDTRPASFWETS

| SMILES | pIC50 (Angiopoietin-1 receptor) | pIC50 [2] | pIC50 (Aurora kinase A) | pIC50 (Aurora kinase B) | pIC50 [4] | Activity [5] | pIC50 [6] | microsomal CLint at 1 µM [8] | microsomal CLint at 1 µM [9] | clearance [10] | Vd [11] | half-life [12] | AUC(0-inf) [13] | Cmax [14] | Tmax [15] | bioavailability [16] | solubility [17] | Selectivity ratio (HUVEC [1]) | pIC50 (HUVEC [3]) | pIC50 (HUVEC [7]) |
| --- | --- | --- | --- | --- | --- | --- | --- | --- | --- | --- | --- | --- | --- | --- | --- | --- | --- | --- | --- | --- |
| COc1cc2ncnc(Oc3ccc4c(C(=O)NC5CC5)cccc4c3)c2cc1OC | 5.13 | 4.70 | 5.08 | 6.44 | 8.54 | – | – | – | – | – | – | – | – | – | – | – | – | >100 | 8.14 | – |
| CNC(=O)c1cccc2cc(Oc3ccnc4cc(OC)c(OC)cc34)ccc12 | 4.60 | 4.70 | 5.44 | 6.96 | – | – | 6.15 | – | – | – | – | – | – | – | – | – | – | – | 9.35 | 7.34 |
| COc1cc2nccc(Oc3ccc4c(C(=O)NC5CC5)cccc4c3)c2cc1C(N)=O | 5.74 | 4.70 | 5.36 | 6.73 | 9.43 | – | – | 16 µL/min/mg | 12 µL/min/mg | 0.508 L/h/kg | 0.379 L/kg | 75.6 min | 0.9 µg·h/mL | 0.715 µg/mL | 40.2 min | 39% | – | >100 | 8.92 | – |
| COc1cc2nccc(Oc3ccc4c(C(=O)NC5CCC5)cccc4c3)c2cc1OC | 5.40 | 5.12 | 6.36 | – | 8.89 | – | 6.00 | – | – | – | – | – | – | – | – | – | – | >100 | 8.17 | 5.94 |
| COc1cc2nccc(Oc3ccc4c(C(=O)NCC(F)(F)F)cccc4c3)c2cc1OC | 4.60 | 4.70 | 6.03 | 7.80 | 8.42 | – | 4.60 | – | – | – | – | – | – | – | – | – | – | – | 7.62 | 5.94 |
| COc1cc2nccc(Oc3ccc4c(C(=O)NC5(C)CC5)cccc4c3)c2cc1OC | 5.96 | 5.30 | 6.25 | 7.21 | – | – | 5.70 | – | – | – | – | – | – | – | – | – | – | – | 7.15 | 5.94 |
| CCNC(=O)c1cccc2cc(Oc3ccnc4cc(OC)c(OC)cc34)ccc12 | 4.60 | 4.70 | 5.82 | 7.34 | 8.89 | – | 5.92 | – | – | – | – | – | – | – | – | – | – | >100 | 9.48 | 6.82 |
| COc1cc2nccc(Oc3ccc4c(C(=O)NC(C)C)cccc4c3)c2cc1OC | 4.60 | 4.70 | 5.44 | 6.72 | 8.23 | – | 5.74 | – | – | – | – | – | – | – | – | – | – | >100 | 8.36 | 5.94 |
| COc1cc2nccc(Oc3ccc4c(C(=O)NCC5CC5)cccc4c3)c2cc1OC | 5.03 | 5.28 | 6.08 | 8.00 | 7.96 | – | 5.96 | – | – | – | – | – | – | – | – | – | – | – | 7.66 | 5.94 |
| COc1cc2nccc(Oc3ccc4c(C(=O)NC5CCCC5)cccc4c3)c2cc1OC | 5.85 | 5.49 | 6.21 | – | 7.82 | – | 5.89 | – | – | – | – | – | – | – | – | – | – | >100 | 8.18 | 5.94 |

Continued, in another order:

| pIC50 (Angiopoietin-1 receptor) | pIC50 [2] | pIC50 (Aurora kinase A) | pIC50 (Aurora kinase B) | pIC50 [4] | Activity [5] | pIC50 [6] | microsomal CLint at 1 µM [8] | microsomal CLint at 1 µM [9] | clearance [10] | Vd [11] | half-life [12] | AUC(0-inf) [13] | Cmax [14] | Tmax [15] | bioavailability [16] | solubility [17] | SMILES | Selectivity ratio (HUVEC [1]) | pIC50 (HUVEC [3]) | pIC50 (HUVEC [7]) |
| --- | --- | --- | --- | --- | --- | --- | --- | --- | --- | --- | --- | --- | --- | --- | --- | --- | --- | --- | --- | --- |
| 5.08 | 4.70 | 4.60 | 6.41 | 6.50 | Active | – | – | – | – | – | – | – | – | – | – | – | COCCNC(=O)c1cccc2cc(Oc3ncnc4cc(OC)c(OC)cc34)ccc12 | >100 | – | – |
| 4.60 | 4.70 | 5.08 | 6.89 | – | – | – | – | – | – | – | – | – | – | – | – | – | COc1ccc2c(Oc3ccc4c(C(N)=O)cccc4c3)ccnc2c1 | – | 7.80 | – |
| 5.28 | 5.13 | 5.17 | 6.41 | – | – | – | – | – | – | – | – | – | – | – | – | – | COc1cc2nccc(Oc3ccc4c(C(N)=O)cccc4c3)c2cc1C(N)=O | – | – | – |
| 4.60 | 4.70 | 5.08 | – | 7.55 | – | – | – | – | – | – | – | – | – | – | – | – | COCCNC(=O)c1cccc2cc(Oc3ccnc4cc(OC)ccc34)ccc12 | >100 | 7.70 | – |
| 5.08 | 4.70 | 5.08 | 6.17 | – | – | – | – | – | – | – | – | – | – | – | – | – | COc1cc2ncnc(Oc3ccc4c(C(N)=O)cccc4c3)c2cc1OC | – | 7.80 | – |
| 5.08 | – | 5.46 | – | 8.38 | – | 6.00 | – | – | – | – | – | – | – | – | – | – | COCCCNC(=O)c1cccc2cc(Oc3ccnc4cc(OC)c(OC)cc34)ccc12 | >100 | 8.15 | – |
| 5.08 | 4.70 | 5.08 | – | 9.35 | – | – | – | – | – | – | – | – | – | – | – | – | COc1ccc2c(Oc3ccc4c(C(=O)NC5CC5)cccc4c3)ccnc2c1 | >100 | 8.47 | – |
| 5.37 | – | 5.77 | – | – | – | 5.89 | – | – | – | – | – | – | – | – | – | – | CCCNC(=O)c1cccc2cc(Oc3ccnc4cc(OC)c(OC)cc34)ccc12 | – | 8.13 | 6.22 |
| 6.24 | – | 6.43 | – | – | – | – | – | – | – | – | – | – | – | – | – | 1.1 µg/mL (≈ 2.27 µM) | COc1cc2nccc(Oc3ccc4c(C(=O)Nc5ccc(Cl)cc5)cccc4c3)c2cc1OC | – | 8.12 | 5.94 |
| 4.60 | 4.96 | 5.43 | – | 5.82 | – | 5.37 | – | – | – | – | – | – | – | – | – | – | COc1cc2nccc(Oc3ccc4c(C(=O)NC(C)(C)C)cccc4c3)c2cc1OC | >100 | – | – |
